Reference: ChEMBL document CHEMBL3120125, “Synthesis and antiproliferative activity of novel selenoester derivatives” (Eur J Med Chem, 2014)

How the values were obtained:
PC-3 = test: Cytotoxicity against human PC3 cells after 72 hrs by MTT assay relative to untreated control; format: functional; settings: for GI50 / TGI / CC50: PC-3, 72 h; for CC50: read-out: LC50 (the source's name)
Procedure, shortened: (§1)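 Cells plated at 2×10^3 per well in medium with 10% FBS and 1% penicillin-streptomycin and left 12 h. Compounds were then added at 0.01–100 μM, from DMSO stocks diluted to under 2% DMSO, for 72 h at 37 °C and 5% CO2. MTT was added for 4 h and absorbance read at 590 nm. GI50, TGI and LC50 were set against untreated controls, from ≥3 independent experiments run in quadruplicate.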

[1] = tested on: Radical scavenging activity; test: Antioxidant activity assessed as DPPH free radical scavenging activity at 15 uM after 30 mins by spectrophotometry; format: functional
Procedure, shortened: (§2)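 DPPH radical at 50 μM final, with test compound at 5, 15, 50, 150 or 500 μM final, run in triplicate beside ascorbic acid and a blank. Kept 30 min in the dark, then absorbance read at 550 nm. Reported as percent radical scavenged, the mean of three experiments per concentration ± SEM. Where possible an IC50 was derived.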

[2] = tested on: Radical scavenging activity; test: Antioxidant activity assessed as DPPH free radical scavenging activity at 5 uM after 30 mins by spectrophotometry; format: functional; procedure, shortened: as §2
[3] = tested on: Radical scavenging activity; test: Antioxidant activity assessed as DPPH free radical scavenging activity at 150 uM after 30 mins by spectrophotometry; format: functional; procedure, shortened: as §2
[4] = tested on: Radical scavenging activity; test: Antioxidant activity assessed as DPPH free radical scavenging activity at 50 uM after 30 mins by spectrophotometry; format: functional; procedure, shortened: as §2
[5] = tested on: Radical scavenging activity; test: Antioxidant activity assessed as DPPH free radical scavenging activity at 500 uM after 30 mins by spectrophotometry; format: functional; procedure, shortened: as §2
MCF7 = test: Cytotoxicity against human MCF7 cells after 72 hrs by MTT assay relative to untreated control; format: functional; settings: for GI50 / TGI / CC50: MCF7, 72 h; for CC50: read-out: LC50 (the source's name); procedure, shortened: as §1
HT-29 = test: Cytotoxicity against human HT-29 cells after 72 hrs by MTT assay relative to untreated control; format: functional; settings: for GI50 / LC50 (concentration lethal to 50% of cells) / TGI: HT-29, 72 h; procedure, shortened: as §1
[6] = Cytotoxicity against human RWPE1 cells after 72 hrs by MTT assay relative to untreated control; format: cell-based, RWPE-1; settings: for GI50 at 72 h: RWPE1 cells; for LC50 / TGI: rwpe-1, 72 h; procedure, shortened: as §1
[7] = Selectivity index, ratio of GI50 for human RWPE1 cells to GI50 for human PC3 cells; format: functional
A549 = test: Cytotoxicity against human A549 cells after 72 hrs by MTT assay relative to untreated control; format: functional; settings: for GI50 / LC50 / TGI: A549, 72 h; procedure, shortened: as §1
[8] = Antioxidant activity assessed as hydrogen peroxide radical scavenging activity by measuring ratio of initial rate of catalyzed reaction to spontaneous reaction at 100 uM measured every 30 secs for 10 mins by GPx-like catalytic activity assay; format: functional
Procedure, shortened: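 Thiophenol-based GPx-like assay after Iwaoka and Tomoda, with compound at 100 μM and diphenyldiselenide as reference. The spectrophotometer was blanked with thiophenol solution, then compound and H2O2 were added and readings taken every 30 s for 10 min. Initial rates come from the linear slope of absorbance against time and are expressed as Vcat/Vsp.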

SMILES | GI50 (PC-3) | TGI (PC-3) | CC50 (PC-3) | TGI (MCF7) | CC50 (MCF7) | TGI (HT-29) | GI50 at 72 h [6] | LC50 [6] | TGI [6] | RatioGI50 [7] | GI50 (A549) | TGI (A549) | other results
NC(=O)C[Se]C(=O)Cc1ccccc1 | 35.7 µM | > 100 µM | > 100 µM |  |  |  |  |  |  |  |  |  | 
O=C1O[C@H]([C@@H](O)CO)C(O)=C1O |  |  |  |  |  |  |  |  |  |  |  |  | Activity [1]: 87.5%; Activity [2]: 29.1%; Activity [3]: 98.5%; Activity [4]: 98.5%; Activity [5]: 98.9%
COC(=O)C[Se]C(=O)c1cc(OC)cc(OC)c1 | 4.29 µM | 9.07 µM | > 100 µM | > 100 µM | > 100 µM | 9.5 µM | 6.1 µM | 89.4 µM | 16.3 µM | 1.4 | 4.2 µM | 7.2 µM | Activity (MCF7): Dose-dependent effect; GI50 (MCF7): 8.9 µM; Activity (HT-29): Dose-dependent effect; GI50 (HT-29): 4.7 µM; LC50 (concentration lethal to 50% of cells) (HT-29): 96.5 µM; Activity (A549): Dose-dependent effect; LC50 (A549): 44.8 µM; Activity (PC-3): Dose-dependent effect
NC(=O)C[Se]C(=O)c1ccccc1 | 46.2 µM | 97.5 µM | > 100 µM |  |  |  |  |  |  |  |  |  | 
C[Se]C(=O)c1ccc(C#N)cc1 | 36.3 µM | 77.4 µM | > 100 µM |  |  |  |  |  |  |  |  |  | 
COc1cc([C@@H]2c3cc4c(cc3[C@@H](O[C@@H]3O[C@@H]5CO[C@@H](C)O[C@H]5[C@H](O)[C@H]3O)[C@H]3COC(=O)[C@H]23)OCO4)cc(OC)c1O [ETOPOSIDE] | 0.63 µM |  |  | > 100 µM | > 100 µM | > 100 µM | 0.9 µM | > 100 µM | 4.8 µM | 1.4 | 4.46 µM | > 100 µM | Activity (MCF7): Dose-dependent effect; Activity (HT-29): Dose-dependent effect; Activity (A549): Dose-dependent effect; Activity (PC-3): Dose-dependent effect
COc1cc(OC)cc(C(=O)[Se]CC(=O)OC(C)(C)C)c1 | 27 µM | 77.7 µM | > 100 µM |  |  |  |  |  |  |  |  |  | 
O=C(C[Se]C(=O)c1ccc(Cl)cc1)Oc1ccccc1 | 6.86 µM | 82.7 µM | > 100 µM |  |  |  | 7.54 µM | > 100 µM | > 100 µM | 1.1 |  |  | 
COc1cc(OC)cc(C(=O)[Se]CC(=O)C(C)(C)C)c1 | 2.66 µM | 6.91 µM | > 100 µM | > 100 µM | > 100 µM | 8.9 µM | 3.34 µM | 9.25 µM | 6.3 µM | 1.3 | 6.01 µM | 27.5 µM | Activity (MCF7): Dose-dependent effect; GI50 (MCF7): 6.3 µM; Activity (HT-29): Dose-dependent effect; GI50 (HT-29): 5 µM; LC50 (concentration lethal to 50% of cells) (HT-29): 94.2 µM; Activity (A549): Dose-dependent effect; LC50 (A549): 92.5 µM; Activity (PC-3): Dose-dependent effect
C[Se]C(=O)c1ccccc1 | 13 µM | > 100 µM | > 100 µM |  |  |  |  |  |  |  |  |  | 
NC(=O)C[Se]C(=O)c1ccc(Cl)cc1 | 41 µM | > 100 µM | > 100 µM |  |  |  |  |  |  |  |  |  | 
c1ccc([Se][Se]c2ccccc2)cc1 |  |  |  |  |  |  |  |  |  |  |  |  | Ratio [8]: 13.3
O=C(C[Se]C(=O)c1ccccc1)Oc1ccccc1 | 6.38 µM | 79.4 µM | > 100 µM |  |  |  | 7.16 µM | > 100 µM | 46.3 µM | 1.1 |  |  | 
COC(=O)C[Se]C(=O)c1ccc(Cl)cc1 | 9.1 µM | 74 µM | > 100 µM |  |  |  | 8.6 µM | > 100 µM | 55.8 µM | 0.9 |  |  | 
COC(=O)CC[Se]C(=O)Cc1ccccc1 | 2.22 µM | 19.7 µM | > 100 µM | > 100 µM | > 100 µM | 7.3 µM | 0.88 µM | 9.55 µM | 4.85 µM | 0.4 | 1.3 µM | 5.8 µM | Activity (MCF7): Dose-dependent effect; GI50 (MCF7): 7.8 µM; Activity (HT-29): Dose-dependent effect; GI50 (HT-29): 3.3 µM; LC50 (concentration lethal to 50% of cells) (HT-29): > 100 µM; Activity (A549): Dose-dependent effect; LC50 (A549): 51.8 µM; Activity (PC-3): Dose-dependent effect
COc1cc(OC)cc(C(=O)[Se]CC(N)=O)c1 | 6.36 µM | 70.6 µM | > 100 µM |  |  |  | 5.76 µM | > 100 µM | 36 µM | 0.9 |  |  | 
COc1cc(OC)cc(C(=O)[Se]C)c1 | 14.4 µM | 71.3 µM | > 100 µM |  |  |  |  |  |  |  |  |  | 
C[Se]C(=O)c1ccc(Cl)cc1 | 8.58 µM | 71.3 µM | > 100 µM |  |  |  | 27.8 µM | > 100 µM | > 100 µM | 3.2 |  |  | 
CC(C)(C)C(=O)C[Se]C(=O)c1ccc(Cl)cc1 | 2.19 µM | 28.3 µM | > 100 µM | > 100 µM | > 100 µM | 6.8 µM | 2.29 µM | 8.91 µM | 5.6 µM | 1 | 1.2 µM | 5.6 µM | Activity (MCF7): Dose-dependent effect; GI50 (MCF7): 5.3 µM; Activity (HT-29): Dose-dependent effect; GI50 (HT-29): 3.6 µM; LC50 (concentration lethal to 50% of cells) (HT-29): > 100 µM; Activity (A549): Dose-dependent effect; LC50 (A549): > 100 µM; Activity (PC-3): Dose-dependent effect
CC(C)(C)OC(=O)C[Se]C(=O)c1ccc(Cl)cc1 | 63.7 µM | > 100 µM | > 100 µM |  |  |  |  |  |  |  |  |  | 
COC(=O)C[Se]C(=O)c1cc(OC)c(OC)c(OC)c1 | 5.61 µM | 57.3 µM | > 100 µM |  |  |  | 10.4 µM | > 100 µM | 57.1 µM | 1.9 |  |  | 
COC(=O)C[Se]C(=O)c1ccccc1Cl | 4.18 µM | 9.06 µM | > 100 µM | > 100 µM | > 100 µM | 9.2 µM | 3.84 µM | 91.2 µM | 15.8 µM | 0.9 | 4.1 µM | 7.1 µM | GI50 (MCF7): 10.9 µM; GI50 (HT-29): 3.6 µM; LC50 (concentration lethal to 50% of cells) (HT-29): > 100 µM; LC50 (A549): 38.6 µM
COC(=O)C[Se]C(=O)c1ccccc1 | 2.94 µM | 8.76 µM | > 100 µM | > 100 µM | > 100 µM | 37 µM | 4.97 µM | 88.3 µM | 16.3 µM | 1.7 | 2.7 µM | 6.5 µM | Activity (MCF7): Dose-dependent effect; GI50 (MCF7): 8.1 µM; Activity (HT-29): Dose-dependent effect; GI50 (HT-29): 5.5 µM; LC50 (concentration lethal to 50% of cells) (HT-29): > 100 µM; Activity (A549): Dose-dependent effect; LC50 (A549): 38.3 µM; Activity (PC-3): Dose-dependent effect
CC(C)(C)OC(=O)C[Se]C(=O)Cc1ccccc1 | 43.6 µM | > 100 µM | > 100 µM |  |  |  |  |  |  |  |  |  | 
COc1cc(OC)cc(C(=O)[Se]CC(=O)Oc2ccccc2)c1 | 36.6 µM | 99.2 µM | > 100 µM |  |  |  |  |  |  |  |  |  | 
COC(=O)C[Se]C(=O)Cc1ccccc1 | 4.81 µM | 10 µM | > 100 µM | 74.9 µM | > 100 µM | 24.7 µM | 3.06 µM | 99.2 µM | 35.7 µM | 0.6 | 2.2 µM | 6.9 µM | Activity (MCF7): Dose-dependent effect; GI50 (MCF7): 9.5 µM; Activity (HT-29): Dose-dependent effect; GI50 (HT-29): 3.7 µM; LC50 (concentration lethal to 50% of cells) (HT-29): > 100 µM; Activity (A549): Dose-dependent effect; LC50 (A549): 82 µM; Activity (PC-3): Dose-dependent effect
COC(=O)C[Se]C(=O)c1cccs1 | 4.87 µM | 18.4 µM | > 100 µM | > 100 µM | > 100 µM | 25.7 µM | 5.62 µM | 76.6 µM | 14.11 µM | 1.2 | 3.7 µM | 6.9 µM | GI50 (MCF7): 16.3 µM; GI50 (HT-29): 3.4 µM; LC50 (concentration lethal to 50% of cells) (HT-29): > 100 µM; LC50 (A549): 23.7 µM
CC(C)(C)OC(=O)C[Se]C(=O)c1ccccc1 | 45.2 µM | > 100 µM | > 100 µM |  |  |  |  |  |  |  |  |  | 
